Laboratory results from ChEMBL document CHEMBL3259614, “Design, synthesis, and structure-activity relationship studies of novel fused heterocycles-linked triazoles with good activity and water solubility” (J Med Chem, 2014).
≈ marks a conversion by molar mass, not a printed value.

Tests used:
Format in all cases: functional
Candida albicans [1] = experiment: Antimicrobial activity against Candida albicans SC5314 after 24 hrs by serial dilution method; details: SC5314, 24 h
Procedure, shortened: (§1)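 Broth serial dilution MIC in 96-well plates following NCCLS/CLSI methods. Compounds were dissolved in DMSO and serially diluted in growth medium, with incubation at 35 °C. […] C. parapsilosis 22019 served as the quality-control strain in each assay.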

Candida albicans [2] = experiment: Antimicrobial activity against Candida albicans Y0109 after 24 hrs by serial dilution method; details: Y0109, 24 h; procedure, shortened: as §1
Candida parapsilosis = experiment: Antimicrobial activity against Candida parapsilosis 22019 after 24 hrs by serial dilution method; details: Lodderomyces parapsilosis, 22019, 24 h; procedure, shortened: as §1
Cryptococcus neoformans = experiment: Antimicrobial activity against Cryptococcus neoformans 32609 after 72 hrs by serial dilution method; details: Cryptococcus neoformans, 32609, 72 h; procedure, shortened: as §1
Nakaseomyces glabratus = experiment: Antimicrobial activity against Candida glabrata 537 after 24 hrs by serial dilution method; details: Nakaseomyces glabratus, 537, 24 h; procedure, shortened: as §1
Aspergillus fumigatus = experiment: Antimicrobial activity against Aspergillus fumigatus 7544 after 48 hrs by serial dilution method; details: Aspergillus fumigatus, 7544, 48 h; procedure, shortened: as §1

SMILES	MIC (Candida albicans [1]) [mg/L]	MIC (Candida albicans [2]) [mg/L]	MIC (Candida parapsilosis) [mg/L]	MIC (Cryptococcus neoformans) [mg/L]	MIC (Nakaseomyces glabratus) [mg/L]	MIC (Aspergillus fumigatus) [mg/L]
C[C@@H](N1CCc2nc(-c3ccsc3)sc2C1)[C@](O)(Cn1cncn1)c1ccc(F)cc1F	0.25 (≈ 0.528 µM)	0.25 (≈ 0.528 µM)	0.25 (≈ 0.528 µM)	0.25 (≈ 0.528 µM)	0.25 (≈ 0.528 µM)	8 (≈ 16.9 µM)
C[C@@H](N1CCn2nc(-c3ccco3)nc2C1)[C@](O)(Cn1cncn1)c1ccc(F)cc1F	0.125 (≈ 0.283 µM)	0.125 (≈ 0.283 µM)	0.25 (≈ 0.566 µM)	0.25 (≈ 0.566 µM)	0.25 (≈ 0.566 µM)	16 (≈ 36.2 µM)
C[C@@H](N1CCn2nc(-c3ccsc3)nc2C1)[C@](O)(Cn1cncn1)c1ccc(F)cc1F	0.125 (≈ 0.273 µM)	0.125 (≈ 0.273 µM)	0.125 (≈ 0.273 µM)	0.125 (≈ 0.273 µM)	0.125 (≈ 0.273 µM)	16 (≈ 35 µM)
C[C@@H](N1CCn2nc(Br)nc2C1)[C@](O)(Cn1cncn1)c1ccc(F)cc1F	0.125 (≈ 0.275 µM)	0.125 (≈ 0.275 µM)	0.25 (≈ 0.55 µM)	0.25 (≈ 0.55 µM)	0.5 (≈ 1.1 µM)	16 (≈ 35.2 µM)
C[C@@H](N1CCn2nc(-c3ccncc3)nc2C1)[C@](O)(Cn1cncn1)c1ccc(F)cc1F	0.0625 (≈ 0.138 µM)	0.0625 (≈ 0.138 µM)	0.0312 (≈ 0.0691 µM)	0.125 (≈ 0.276 µM)	0.125 (≈ 0.276 µM)	16 (≈ 35.4 µM)
C[C@@H](N1CCn2nc(-c3cncnc3)nc2C1)[C@](O)(Cn1cncn1)c1ccc(F)cc1F	0.0312 (≈ 0.0689 µM)	0.125 (≈ 0.276 µM)	0.0625 (≈ 0.138 µM)	0.0625 (≈ 0.138 µM)	0.0625 (≈ 0.138 µM)	32 (≈ 70.6 µM)
C[C@@H](N1CCn2nc(-c3ccc(F)nc3)nc2C1)[C@](O)(Cn1cncn1)c1ccc(F)cc1F	0.0156 (≈ 0.0332 µM)	0.0625 (≈ 0.133 µM)	0.0625 (≈ 0.133 µM)	0.0312 (≈ 0.0664 µM)	0.0312 (≈ 0.0664 µM)	2 (≈ 4.25 µM)
C[C@@H](N1CCn2nc(-c3cncc(F)c3)nc2C1)[C@](O)(Cn1cncn1)c1ccc(F)cc1F	0.125 (≈ 0.266 µM)	0.125 (≈ 0.266 µM)	0.125 (≈ 0.266 µM)	0.125 (≈ 0.266 µM)	1 (≈ 2.13 µM)	32 (≈ 68 µM)
C[C@@H](N1CCn2nc(-c3cncc(C#N)c3)nc2C1)[C@](O)(Cn1cncn1)c1ccc(F)cc1F	0.125 (≈ 0.262 µM)	0.125 (≈ 0.262 µM)	0.25 (≈ 0.524 µM)	0.125 (≈ 0.262 µM)	1 (≈ 2.09 µM)	64 (≈ 134 µM)
COc1ccc(-c2nc3n(n2)CCN([C@H](C)[C@](O)(Cn2cncn2)c2ccc(F)cc2F)C3)cn1	0.0625 (≈ 0.13 µM)	0.125 (≈ 0.259 µM)	0.125 (≈ 0.259 µM)	0.25 (≈ 0.518 µM)	0.5 (≈ 1.04 µM)	32 (≈ 66.3 µM)
Cc1ncc(-c2nc3n(n2)CCN([C@H](C)[C@](O)(Cn2cncn2)c2ccc(F)cc2F)C3)cn1	0.0625 (≈ 0.134 µM)	0.125 (≈ 0.267 µM)	0.125 (≈ 0.267 µM)	0.125 (≈ 0.267 µM)	0.25 (≈ 0.535 µM)	32 (≈ 68.5 µM)
COc1ncc(-c2nc3n(n2)CCN([C@H](C)[C@](O)(Cn2cncn2)c2ccc(F)cc2F)C3)cn1	0.0625 (≈ 0.129 µM)	0.125 (≈ 0.259 µM)	0.25 (≈ 0.517 µM)	0.5 (≈ 1.03 µM)	0.25 (≈ 0.517 µM)	32 (≈ 66.2 µM)
C[C@@H](N1CCc2nc(Br)sc2C1)[C@](O)(Cn1cncn1)c1ccc(F)cc1F	1 (≈ 2.13 µM)	1 (≈ 2.13 µM)	1 (≈ 2.13 µM)	0.5 (≈ 1.06 µM)	1 (≈ 2.13 µM)	32 (≈ 68 µM)
C[C@@H](N1CCc2nc(-c3ccc(Cl)cc3)sc2C1)[C@](O)(Cn1cncn1)c1ccc(F)cc1F	0.5 (≈ 0.996 µM)	1 (≈ 1.99 µM)	2 (≈ 3.98 µM)	1 (≈ 1.99 µM)	1 (≈ 1.99 µM)	32 (≈ 63.7 µM)
C[C@@H](N1CCc2nc(-c3ccc(C(F)(F)F)cc3)sc2C1)[C@](O)(Cn1cncn1)c1ccc(F)cc1F	1 (≈ 1.87 µM)	2 (≈ 3.73 µM)	2 (≈ 3.73 µM)	2 (≈ 3.73 µM)	1 (≈ 1.87 µM)	32 (≈ 59.8 µM)
COc1ccc(-c2nc3c(s2)CN([C@H](C)[C@](O)(Cn2cncn2)c2ccc(F)cc2F)CC3)cc1	1 (≈ 2.01 µM)	1 (≈ 2.01 µM)	0.5 (≈ 1 µM)	1 (≈ 2.01 µM)	1 (≈ 2.01 µM)	16 (≈ 32.2 µM)
Cc1ccc(-c2nc3c(s2)CN([C@H](C)[C@](O)(Cn2cncn2)c2ccc(F)cc2F)CC3)cc1	0.5 (≈ 1.04 µM)	1 (≈ 2.08 µM)	0.5 (≈ 1.04 µM)	0.5 (≈ 1.04 µM)	1 (≈ 2.08 µM)	16 (≈ 33.2 µM)
C[C@@H](N1CCc2nc(-c3ccc(F)cc3)sc2C1)[C@](O)(Cn1cncn1)c1ccc(F)cc1F	1 (≈ 2.06 µM)	1 (≈ 2.06 µM)	2 (≈ 4.12 µM)	1 (≈ 2.06 µM)	4 (≈ 8.24 µM)	16 (≈ 33 µM)
C[C@@H](N1CCc2nc(-c3ccc(Br)cc3)sc2C1)[C@](O)(Cn1cncn1)c1ccc(F)cc1F	1 (≈ 1.83 µM)	1 (≈ 1.83 µM)	4 (≈ 7.32 µM)	1 (≈ 1.83 µM)	2 (≈ 3.66 µM)	16 (≈ 29.3 µM)
CC(C)c1ccc(-c2nc3c(s2)CN([C@H](C)[C@](O)(Cn2cncn2)c2ccc(F)cc2F)CC3)cc1	0.5 (≈ 0.981 µM)	1 (≈ 1.96 µM)	0.5 (≈ 0.981 µM)	1 (≈ 1.96 µM)	1 (≈ 1.96 µM)	16 (≈ 31.4 µM)
